# System: Vero
# Test: Cytotoxicity against african green monkey Vero cells after 72 hrs by MTS assay
# Type: cell-based
# Conditions: Chlorocebus sabaeus
# How it was run: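 VERO cells (CCL-81), 72 h exposure, tetrazolium dye read-out.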
row,SMILES,IC50 [µM]
1,O=[N+]([O-])c1cn2c(n1)OC[C@@H](OCc1cccc(-c3ccc(F)cc3)c1)C2,> 125
2,O=[N+]([O-])c1cn2c(n1)OC[C@@H](OCc1ccccc1-c1cccc(F)c1)C2,> 125
3,COc1ccc(-c2ccccc2CO[C@@H]2COc3nc([N+](=O)[O-])cn3C2)cc1F,> 125
4,O=[N+]([O-])c1cn2c(n1)OC[C@@H](OCc1ccc(-c3ccc(C(F)(F)F)c(Cl)c3)cc1)C2,> 125
5,O=[N+]([O-])c1cn2c(n1)OC[C@@H](OCc1ccccc1-c1ccc(OC(F)(F)F)cc1)C2,> 125
6,O=[N+]([O-])c1cn2c(n1)OC[C@@H](OCc1ccc(-c3ccc(O)cc3)cc1)C2,> 125
7,O=[N+]([O-])c1cn2c(n1)OC[C@@H](OCc1cccc(-c3ccc(OCCCN4CCOCC4)cc3)c1)C2,> 125
8,O=[N+]([O-])c1cccc(-c2ccc(CO[C@@H]3COc4nc([N+](=O)[O-])cn4C3)cc2)c1,> 125
9,CC(C)Oc1ccc(-c2ccc(CO[C@@H]3COc4nc([N+](=O)[O-])cn4C3)cc2)cc1,> 125
10,CSc1ccc(-c2ccccc2CO[C@@H]2COc3nc([N+](=O)[O-])cn3C2)cc1,> 125
11,COc1cccc(-c2ccc(CO[C@@H]3COc4nc([N+](=O)[O-])cn4C3)cc2)c1,> 125
12,O=[N+]([O-])c1cn2c(n1)OC[C@@H](OCc1ccc(-c3cccc(OCCCO)c3)cc1)C2,> 125
13,N#Cc1cccc(-c2ccccc2CO[C@@H]2COc3nc([N+](=O)[O-])cn3C2)c1,> 125
14,O=[N+]([O-])c1cn2c(n1)OC[C@@H](OCc1ccc(-c3ccc4ccccc4c3)cc1)C2,> 125
15,O=Cc1cccc(-c2ccc(CO[C@@H]3COc4nc([N+](=O)[O-])cn4C3)cc2)c1,> 125
16,O=Cc1ccc(-c2ccc(CO[C@@H]3COc4nc([N+](=O)[O-])cn4C3)cc2)cc1,> 125

row,SMILES,IC50 [µM]
1,O=[N+]([O-])c1cn2c(n1)OC[C@@H](OCc1cccc(-c3ccc(OC(F)(F)F)cc3)c1)C2,> 125
2,O=[N+]([O-])c1cn2c(n1)OC[C@@H](OCc1ccc(-c3ccccc3Cl)cc1)C2,> 125
3,O=[N+]([O-])c1cn2c(n1)OC[C@@H](OCc1cccc(-c3cccc(F)c3)c1)C2,> 125
4,O=[N+]([O-])c1cn2c(n1)OC[C@@H](OCc1ccccc1-c1ccccc1)C2,> 125
5,O=Cc1ccccc1-c1ccc(CO[C@@H]2COc3nc([N+](=O)[O-])cn3C2)cc1,> 125
6,CSc1ccc(-c2ccc(CO[C@@H]3COc4nc([N+](=O)[O-])cn4C3)cc2)cc1,> 125
7,COc1ccc(-c2cccc(CO[C@@H]3COc4nc([N+](=O)[O-])cn4C3)c2)cc1F,> 125
8,O=[N+]([O-])c1cn2c(n1)OC[C@@H](OCc1ccc(-c3cccc(-c4ccccc4)c3)cc1)C2,> 125
9,CC(=O)c1ccc(-c2cccc(CO[C@@H]3COc4nc([N+](=O)[O-])cn4C3)c2)cc1,> 125
10,COc1c(F)cc(-c2ccc(CO[C@@H]3COc4nc([N+](=O)[O-])cn4C3)cc2)cc1F,> 125
11,COc1cc(C)c(-c2ccc(CO[C@@H]3COc4nc([N+](=O)[O-])cn4C3)cc2)c(C)c1,> 125
12,CSc1ccc(-c2cccc(CO[C@@H]3COc4nc([N+](=O)[O-])cn4C3)c2)cc1,> 125
13,O=[N+]([O-])c1cn2c(n1)OC[C@@H](OCc1ccc(-c3ccc(OCCO)cc3)cc1)C2,> 125
14,O=[N+]([O-])c1cn2c(n1)OC[C@@H](OCc1cccc(-c3cccc(OCCCN4CCOCC4)c3)c1)C2,> 125
15,CC(C)(C)c1ccc(-c2ccc(CO[C@@H]3COc4nc([N+](=O)[O-])cn4C3)cc2)cc1,> 125

# System: Mycobacterium tuberculosis
# Test: Antitubercular activity against Mycobacterium tuberculosis H37Rv in aerobic condition after 7 days by microplate alamar blue assay
# Type: functional
# Conditions: 168 h
# How it was run: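 M. tuberculosis H37Rv, replicating culture; 8-day microplate assay with Alamar blue added on day 7 to read growth. […] Mean of at least two independent determinations ± SD.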
row,SMILES,MIC [µM]
1,O=[N+]([O-])c1cn2c(n1)OC[C@@H](OCc1cccc(-c3ccc(F)cc3)c1)C2,0.077
2,O=[N+]([O-])c1cn2c(n1)OC[C@@H](OCc1ccccc1-c1cccc(F)c1)C2,0.62
3,COc1ccc(-c2ccccc2CO[C@@H]2COc3nc([N+](=O)[O-])cn3C2)cc1F,1.8
4,O=[N+]([O-])c1cn2c(n1)OC[C@@H](OCc1ccc(-c3ccc(C(F)(F)F)c(Cl)c3)cc1)C2,0.06
5,O=[N+]([O-])c1cn2c(n1)OC[C@@H](OCc1ccccc1-c1ccc(OC(F)(F)F)cc1)C2,2.3
6,O=[N+]([O-])c1cn2c(n1)OC[C@@H](OCc1ccc(-c3ccc(O)cc3)cc1)C2,0.64
7,O=[N+]([O-])c1cn2c(n1)OC[C@@H](OCc1cccc(-c3ccc(OCCCN4CCOCC4)cc3)c1)C2,0.69
8,O=[N+]([O-])c1cccc(-c2ccc(CO[C@@H]3COc4nc([N+](=O)[O-])cn4C3)cc2)c1,0.13
9,CC(C)Oc1ccc(-c2ccc(CO[C@@H]3COc4nc([N+](=O)[O-])cn4C3)cc2)cc1,0.25
10,CSc1ccc(-c2ccccc2CO[C@@H]2COc3nc([N+](=O)[O-])cn3C2)cc1,1.3
11,COc1cccc(-c2ccc(CO[C@@H]3COc4nc([N+](=O)[O-])cn4C3)cc2)c1,0.27
12,O=[N+]([O-])c1cn2c(n1)OC[C@@H](OCc1ccc(-c3cccc(OCCCO)c3)cc1)C2,0.18
13,N#Cc1cccc(-c2ccccc2CO[C@@H]2COc3nc([N+](=O)[O-])cn3C2)c1,0.8
14,O=[N+]([O-])c1cn2c(n1)OC[C@@H](OCc1ccc(-c3ccc4ccccc4c3)cc1)C2,0.045
15,O=Cc1cccc(-c2ccc(CO[C@@H]3COc4nc([N+](=O)[O-])cn4C3)cc2)c1,0.14
16,O=Cc1ccc(-c2ccc(CO[C@@H]3COc4nc([N+](=O)[O-])cn4C3)cc2)cc1,0.2

row,SMILES,MIC [µM]
1,O=[N+]([O-])c1cn2c(n1)OC[C@@H](OCc1cccc(-c3ccc(OC(F)(F)F)cc3)c1)C2,0.11
2,O=[N+]([O-])c1cn2c(n1)OC[C@@H](OCc1ccc(-c3ccccc3Cl)cc1)C2,0.15
3,O=[N+]([O-])c1cn2c(n1)OC[C@@H](OCc1cccc(-c3cccc(F)c3)c1)C2,0.18
4,O=[N+]([O-])c1cn2c(n1)OC[C@@H](OCc1ccccc1-c1ccccc1)C2,0.64
5,O=Cc1ccccc1-c1ccc(CO[C@@H]2COc3nc([N+](=O)[O-])cn3C2)cc1,0.08
6,CSc1ccc(-c2ccc(CO[C@@H]3COc4nc([N+](=O)[O-])cn4C3)cc2)cc1,0.075
7,COc1ccc(-c2cccc(CO[C@@H]3COc4nc([N+](=O)[O-])cn4C3)c2)cc1F,0.19
8,O=[N+]([O-])c1cn2c(n1)OC[C@@H](OCc1ccc(-c3cccc(-c4ccccc4)c3)cc1)C2,0.31
9,CC(=O)c1ccc(-c2cccc(CO[C@@H]3COc4nc([N+](=O)[O-])cn4C3)c2)cc1,0.3
10,COc1c(F)cc(-c2ccc(CO[C@@H]3COc4nc([N+](=O)[O-])cn4C3)cc2)cc1F,0.045
11,COc1cc(C)c(-c2ccc(CO[C@@H]3COc4nc([N+](=O)[O-])cn4C3)cc2)c(C)c1,0.58
12,CSc1ccc(-c2cccc(CO[C@@H]3COc4nc([N+](=O)[O-])cn4C3)c2)cc1,0.095
13,O=[N+]([O-])c1cn2c(n1)OC[C@@H](OCc1ccc(-c3ccc(OCCO)cc3)cc1)C2,0.55
14,O=[N+]([O-])c1cn2c(n1)OC[C@@H](OCc1cccc(-c3cccc(OCCCN4CCOCC4)c3)c1)C2,1.4
15,CC(C)(C)c1ccc(-c2ccc(CO[C@@H]3COc4nc([N+](=O)[O-])cn4C3)cc2)cc1,0.095

# System: Mycobacterium tuberculosis
# Test: Antitubercular activity against Mycobacterium tuberculosis H37Rv in anaerobic condition after 7 days by low oxygen recovery assay
# Type: functional
# Conditions: 168 h
row,SMILES,MIC [µM]
1,O=[N+]([O-])c1cn2c(n1)OC[C@@H](OCc1cccc(-c3ccc(F)cc3)c1)C2,3.8
2,O=[N+]([O-])c1cn2c(n1)OC[C@@H](OCc1ccccc1-c1cccc(F)c1)C2,3
3,COc1ccc(-c2ccccc2CO[C@@H]2COc3nc([N+](=O)[O-])cn3C2)cc1F,3.8
4,O=[N+]([O-])c1cn2c(n1)OC[C@@H](OCc1ccc(-c3ccc(C(F)(F)F)c(Cl)c3)cc1)C2,0.97
5,O=[N+]([O-])c1cn2c(n1)OC[C@@H](OCc1ccccc1-c1ccc(OC(F)(F)F)cc1)C2,4.3
6,O=[N+]([O-])c1cn2c(n1)OC[C@@H](OCc1ccc(-c3ccc(O)cc3)cc1)C2,4.3
7,O=[N+]([O-])c1cn2c(n1)OC[C@@H](OCc1cccc(-c3ccc(OCCCN4CCOCC4)cc3)c1)C2,11
8,O=[N+]([O-])c1cccc(-c2ccc(CO[C@@H]3COc4nc([N+](=O)[O-])cn4C3)cc2)c1,0.76
9,CC(C)Oc1ccc(-c2ccc(CO[C@@H]3COc4nc([N+](=O)[O-])cn4C3)cc2)cc1,3.8
10,CSc1ccc(-c2ccccc2CO[C@@H]2COc3nc([N+](=O)[O-])cn3C2)cc1,3.4
11,COc1cccc(-c2ccc(CO[C@@H]3COc4nc([N+](=O)[O-])cn4C3)cc2)c1,1.9
12,O=[N+]([O-])c1cn2c(n1)OC[C@@H](OCc1ccc(-c3cccc(OCCCO)c3)cc1)C2,3.2
13,N#Cc1cccc(-c2ccccc2CO[C@@H]2COc3nc([N+](=O)[O-])cn3C2)c1,8.2
14,O=[N+]([O-])c1cn2c(n1)OC[C@@H](OCc1ccc(-c3ccc4ccccc4c3)cc1)C2,0.87
15,O=Cc1cccc(-c2ccc(CO[C@@H]3COc4nc([N+](=O)[O-])cn4C3)cc2)c1,0.57
16,O=Cc1ccc(-c2ccc(CO[C@@H]3COc4nc([N+](=O)[O-])cn4C3)cc2)cc1,1

row,SMILES,MIC [µM]
1,O=[N+]([O-])c1cn2c(n1)OC[C@@H](OCc1cccc(-c3ccc(OC(F)(F)F)cc3)c1)C2,2.2
2,O=[N+]([O-])c1cn2c(n1)OC[C@@H](OCc1ccc(-c3ccccc3Cl)cc1)C2,1.5
3,O=[N+]([O-])c1cn2c(n1)OC[C@@H](OCc1cccc(-c3cccc(F)c3)c1)C2,2.7
4,O=[N+]([O-])c1cn2c(n1)OC[C@@H](OCc1ccccc1-c1ccccc1)C2,2.5
5,O=Cc1ccccc1-c1ccc(CO[C@@H]2COc3nc([N+](=O)[O-])cn3C2)cc1,0.78
6,CSc1ccc(-c2ccc(CO[C@@H]3COc4nc([N+](=O)[O-])cn4C3)cc2)cc1,0.95
7,COc1ccc(-c2cccc(CO[C@@H]3COc4nc([N+](=O)[O-])cn4C3)c2)cc1F,2.2
8,O=[N+]([O-])c1cn2c(n1)OC[C@@H](OCc1ccc(-c3cccc(-c4ccccc4)c3)cc1)C2,0.88
9,CC(=O)c1ccc(-c2cccc(CO[C@@H]3COc4nc([N+](=O)[O-])cn4C3)c2)cc1,1.9
10,COc1c(F)cc(-c2ccc(CO[C@@H]3COc4nc([N+](=O)[O-])cn4C3)cc2)cc1F,1.3
11,COc1cc(C)c(-c2ccc(CO[C@@H]3COc4nc([N+](=O)[O-])cn4C3)cc2)c(C)c1,0.94
12,CSc1ccc(-c2cccc(CO[C@@H]3COc4nc([N+](=O)[O-])cn4C3)c2)cc1,0.93
13,O=[N+]([O-])c1cn2c(n1)OC[C@@H](OCc1ccc(-c3ccc(OCCO)cc3)cc1)C2,3.3
14,O=[N+]([O-])c1cn2c(n1)OC[C@@H](OCc1cccc(-c3cccc(OCCCN4CCOCC4)c3)c1)C2,11
15,CC(C)(C)c1ccc(-c2ccc(CO[C@@H]3COc4nc([N+](=O)[O-])cn4C3)cc2)cc1,> 32

# Source: ChEMBL document CHEMBL1156778, “Synthesis and structure-activity studies of biphenyl analogues of the tuberculosis drug (6S)-2-nitro-6-{[4-(trifluoromethoxy)benzyl]oxy}-6,7-dihydro-5H-imidazo[2,1-b][1,3]oxazine (PA-824)” (J Med Chem, 2010)
